Here are results for 48 sequences from the EternaBench riboswitch data.

In this series the test system is MS2 coat protein. The series can be described thus: apparent Kd, MS2 coat protein; higher = weaker binding; RNA-MaP array; FMN 200 µM where present. The procedure, abridged: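 The apparent Kd is reported as the median of filtered per-cluster binding-curve fits. To get these curves, designs transcribed by stalled E. coli RNA polymerase on Illumina sequencing-chip clusters were titrated with SNAP-549-labelled MS2 coat protein from 0.7 or 1.5 nM, doubling to 3 µM. Titrations were run without and then with constant ligand in 100 mM Tris-HCl pH 7.5, 80 mM KCl, 4 mM MgCl2, BSA, DTT, yeast tRNA and Tween-20, and green signal was normalised to red-channel RNA signal and control-cluster median Fmax.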

Where [1] appears, read: designed as: ON switch for flavin mononucleotide, no ligand.
The mark [2] stands for this setting: ligand present: flavin mononucleotide, designed as: ON switch for flavin mononucleotide.
The mark [3] stands for this setting: designed as: OFF switch for flavin mononucleotide, no ligand.
The mark [4] stands for this setting: ligand present: flavin mononucleotide, designed as: OFF switch for flavin mononucleotide.

With “GUAGCUAUCGGAGGAUAUUCAUACCGCAAACGGACAUGAGGAUCACCCAUGUGGCGAAAGCAUUGGGAGAAGGCCGAUAGCUAC”, the “apparent Kd” value runs as follows: under setting [1], 22.5 nM; under setting [2], 5.68 nM.
As for “CGAACUAAGUAGAAGGCUGUCUUAAAAUAGGACAGAGGAUAUACAUGAGGAUCACCCAUGUACUCCUUUAAUAAGUUUGAAAUA”, the “apparent Kd” value amounted to 5.84 nM under setting [3] and 6.48 nM under setting [4].
For “UGUGUUAUAGGAUAUACGGGUAUGUGAAUCUCUCCAUCGGUACAUGAGGAUCACCCAUGUAGAAGGAUAAGGUA”, in that order: 35.7 nM and 80.8 nM.
For “AACCUGAUAGUGAGGAUAUCGGCGACGACAAGUCACGAGAAGGCACAUGAGGAUCACCCAUGUGAUAAAAUAAA”, the “apparent Kd” value runs as follows: under setting [3], 20.4 nM; under setting [4], 42.1 nM.
Taken in the same sequence, the figures for “GGUUUUUCUGAGGAUAUUGCAUCACCCGAUUUAUAAGAAGGCAGAACAUGAGGAUCACCCAUGUGGGUUUCUAG” were 19.4 nM and 24.8 nM.
On to “AGAUAACACCAGAAGGACAUGAGGAUCACCCAUGUAGGAUAUGGGCAUCACUCGAGAAAGAAACGACCAAAAGGACACGUGGUC”, for which the “apparent Kd” value is, setting by setting: under setting [1], 177 nM; under setting [2], 13.4 nM.
In the case of “AUUAUUUUCGAAGGAUAUGGAUACAUGAGGAUCACCCAUGUAUAAAAUGAGAUCUAUUAUAUGAUCCAGAAGGUCGUUGUUUAU”, the “apparent Kd” value under setting [3] is 35.6 nM and the “apparent Kd” value under setting [4] came to 68.8 nM.
With “CGGGAGGAAGGAUAUACACGGCCUCCUAGAAUAAAUCCUGGACAUGAGGAUCACCCAUGUAGAAGGUCCACCGA”, the “apparent Kd” value under setting [3] is 18.9 nM and the “apparent Kd” value under setting [4] was 24.4 nM.
On to “AUAUGACAUGAGGAUCACCCAUGUAUUCGAGCAUGAGGAUAUAUGACUCGUCAUCGGCGGAUAGAAGGCAUGGUUG”, for which the “apparent Kd” value came out at 88.5 nM under setting [1] and 143 nM under setting [2].
In the case of “AUAAAUCAUGUAGGAUAUGCGUGGCGAAGCUAUGCAGAAGGACAUGAGGAUCACCCAUGUUUUUCCGUCUGCGUACAGACGGAA”, the “apparent Kd” value is, setting by setting: under setting [3], 308 nM; under setting [4], 147 nM.
In the case of “AAGAAACAUGAGGAUCACCCAUGUAAAUAAAACACAGGAUAUCGAAUAUGGGAGAUUUAACGAGAAGGGUGAAGAA”, the “apparent Kd” value under setting [1] was found to be 100 nM and the “apparent Kd” value under setting [2] worked out at 56.6 nM.
For “AAAUACCGGUGAGGAUAUUUUUAAUAGAACUUUAUGAUAUACAUGAGGAUCACCCAUGUUACUUUAAAGAAGGCAUCGGAUAAA”, the “apparent Kd” value reads like this: under setting [3], 17.5 nM; under setting [4], 15.8 nM.
Regarding “UCCCUAAGGCAGGCCGACCAUACAUGAGGAUCACCCAUGUCGAGAAGGUGCUCACGGGUGGGUGGCAAGGAUAUCGGGUCGGAU”, the “apparent Kd” value by setting is: under setting [1], 92.9 nM; under setting [2], 43.6 nM.
Turning to “AUCAGCUUGACAGGAUAUACAUCACUGCGAAAGCAGUGUAUCUUAAUAACAUGAGGAUCACCCAUGUAGAAGGGUCGAGCUGAU”, the “apparent Kd” value came to 18.4 nM under setting [3] and 32.6 nM under setting [4].
For “ACAAGAUCAGGAUAUACAUGAGGAUCACCCAUGUAUAUCAAAAAGGGACUUUCUUAAUGUAGAAGGGAUCUUGU”, in that order: 13.3 nM and 12.8 nM.
Consider “GGCAGAUUCCACAUGAGGAUCACCCAUGUGCUCUUCCGGGCACAGGAUAUCCGCAGUGGUUUCUUGGAGAAGGGUGCUGAUUAA”, for which the “apparent Kd” value turned out to be 26.8 nM under setting [1] and 42.4 nM under setting [2].
For the sequence “AGCGGCGCAGACCACCGCAAAACCAGAAGGACAUGAGGAUCACCCAUGUAACAAAACAGGGCGGUGUAGGAUAUGGCAGACCCA”, the “apparent Kd” value runs as follows: under setting [3], 8.87 nM; under setting [4], 7.71 nM.
For “UGCUAACUGUAGAAGGGUGACAUGAGGAUCACCCAUGUGCACGCGCGAUUUACGGCGCGCGUGCCACAGGAUAUACAGUCGAGU”, the “apparent Kd” value was 28.3 nM under setting [1] and 54.4 nM under setting [2].
For “AAGUAGGAAGGAUAUACAUGGAUAUACAUUCAUGUGGACCUACAUGAGGAUCACCCAUGUAGAAGGUCCUAAUA”, the “apparent Kd” value was determined as 18.1 nM under setting [3] and 12.1 nM under setting [4].
In the case of “AAGAAACAUGAGGAUCACCCAUGUCAGGAUAUGCAAGACUGACGAAAGUCAGUCAAAAGCAGAAGGGACUAGAA”, the “apparent Kd” value under setting [3] was 57.2 nM and the “apparent Kd” value under setting [4] is 76.6 nM.
Taken in the same sequence, the figures for “UGUCGGAGCAGAGGAUAUUACAUGAGGAUCACCCAUGUAUGAACCAAUAGCUGGAAACAGCAAUGUAAGAAGGCUGAUCCGACA” were 11.1 nM and 146 nM.
For “AGACGGAGCUGAGGAUAUAUACAUGAGGAUCACCCAUGUAAGCUCCAGGAAACUGGAGCAAAUGUAUAGAAGGCAGCUCCGUCA”, in that order: 28 nM and 45.9 nM.
Turning to “AGGCGGGUAGGAUAUAUUUUCGUCAACAUGAGGAUCACCCAUGUGUCCUGAAGUGAUAUCAUAGAAGGGCCCAGCU”, the “apparent Kd” value is, setting by setting: under setting [3], 25.4 nM; under setting [4], 33.8 nM.
Taken in the same sequence, the figures for “GGUGCGUAUGUGAGGAUAUGCUGGUCCUUGGAUCCGCAGAAGGCACAUGAGGAUCACCCAUGUGGUGUCGUACC” were 299 nM and 27.6 nM.
Turning to “AAACGCCAACAUGAGGAUCACCCAUGUUCUAGUUUAGGGUCGCAGGAUAUGACUUCGAAGCUUAGUCAGAAGGGUGAAUCCACA”, the “apparent Kd” value stood at 14.5 nM under setting [1] and 10.5 nM under setting [2].
For “GCCCGGGCAGGAUAUGCAGGCCCGGGAAACCGGGCCAUGGGACAUGAGGAUCACCCAUGUAGAAGGGCCCGGGC”, the “apparent Kd” value was 17.1 nM under setting [3] and 17.3 nM under setting [4].
Taken in the same sequence, the figures for “GCAUAUCAGGGAGGAUAUGACAUGAGGAUCACCCAUGUAAUUAUGGCUCUGUCAGAAGGCCCAUCGUCACUAUAGCGACGAGAA” were 587 nM and 16.9 nM.
In the case of “GCUGACGAUGUAGGAUAUCUCGACGAUAAGUCGAGAGAAGGACAUGAGGAUCACCCAUGUAACUCUACGUCAGCGAGGAAACUC”, the “apparent Kd” value is 16.8 nM under setting [3] and 18 nM under setting [4].
Taken in the same sequence, the figures for “AGACUGCGUAGAAUUAGCAGCCGACAGGAUAUGACAUGAGGAUCACCCAUGUGAACUACAAAGGAUCAGAAGGGUCACGACACA” were 20.1 nM and 24.4 nM.
In the case of “AAAAAAAAGGGUGAGGAUAUAGAAAAAAAAACAUGAGGAUCACCCAUGUGAAAAAAAAAAAAAAGCUAGAAGGCACAAAAAAAAAA”, the “apparent Kd” value was 243 nM under setting [1] and 162 nM under setting [2].
For the sequence “AAACAUGUCCGAGGAUAUCUGGAAACAAUUCCAAGAGAAGGCGGACAUGAGGAUCACCCAUGUCUCUCCUCAUCAAAUCCAAGU”, the “apparent Kd” value came out at 11.2 nM under setting [3] and 67.1 nM under setting [4].
For the sequence “CACUCAUGUCUAGGAUAUGAGUGACAAGCGCGAAGUUUUUUCGGCGCUAGCUCAGAAGGAGACAUGAGGAUCACCCAUGUAAGG”, the “apparent Kd” value by setting is: under setting [3], 69.1 nM; under setting [4], 18.2 nM.
For “AAUUAUUUAUGAGGAUAUUGUGGUGAAACACCACAAGAAGGCAUGAUACACAUGAGGAUCACCCAUGUGAGCCUUAUGCAUAUA”, in that order: 20.3 nM and 115 nM.
On to “CCUGGCUUAGGAUAUACAGGAUCCGGGAACCCGGAAGUGAAACAUGAGGAUCACCCAUGUAGAAGGAAGAAAGC”, for which the “apparent Kd” value is, setting by setting: under setting [3], 28.8 nM; under setting [4], 16.5 nM.
Consider “UGUAUGGACAGAGGAUAUGCCGAUAGGAUCUAUUAUCGAAGAAUCCUCACAUGAGGAUCACCCAUGUAGAAGGCUGUCCAUACU”, for which the “apparent Kd” value by setting is: under setting [3], 9.32 nM; under setting [4], 35.8 nM.
Consider “GGAGAUACAUGAGGAUCACCCAUGUAGGAUAUCGGGCCUAUAUAUGGCGAAAGCCAUAUAUAGGCCGAGAAGGGCGUACACACC”, for which the “apparent Kd” value by setting is: under setting [3], 8.07 nM; under setting [4], 7.52 nM.
In the case of “UGGGACGUCGUAGGAUAUGUAGGAUAUUCCUACAUGAGGAUCACCCAUGUUGACAUGGAAGAAGGACAGAAGGACGAUGUCCAU”, the “apparent Kd” value runs as follows: under setting [1], 211 nM; under setting [2], 4.78 nM.
Take “UCCCGUUGUCAGAAGGCUCCUCGGAACCCGAGGAGAGGAUAUGACACAUGAGGAUCACCCAUGUGCCCGGUCGUGACAAAGGUG”: the “apparent Kd” value by setting is: under setting [3], 13.4 nM; under setting [4], 146 nM.
Consider “AUGAUACAUGAGGAUCACCCAUGUCACCUCACACGAGGAUAUCUGAAUCGAUUAGAUUACGGAGAAGGCGUGGAAA”, for which the “apparent Kd” value reads like this: under setting [1], 66.8 nM; under setting [2], 20.8 nM.
On to “CACGAAGGAGGAUAUAUUAAGGCAGAUCCUAUACAUCGGUUACAUGAGGAUCACCCAUGUAGAAGGCCUACAAA”, for which the “apparent Kd” value under setting [3] was found to be 49 nM and the “apparent Kd” value under setting [4] was found to be 185 nM.
For “CUCAUGAGAGGAUAUACAUGAGGAUCACCCAUGUUCUUAUCUCGUCGGGCUCCAUUACGUAGAAGGCUCAUUUG”, in that order: 29.4 nM and 46.9 nM.
As for “GGGUACAUCGGAGGAUAUCAUGUAAAUACAUGAGGAUCACCCAUGUCGAUGGAGACAUCGGAGAUUGAGAAGGCCGAUGUCCCG”, the “apparent Kd” value was 194 nM under setting [1] and 7.99 nM under setting [2].
For the sequence “GUGCGUGGCUAGGAUAUUGUGGAGUUUAGUCAGCGAGAAGGCGCCACAUGAGGAUCACCCAUGUGGUGUUGCUC”, the “apparent Kd” value under setting [3] came out at 13.1 nM and the “apparent Kd” value under setting [4] came to 14.7 nM.
For “GUCAGCUCGUGAGGAUAUACAUCACUGCUUCGGCAGUGUAUUAAGAUAACAUGAGGAUCACCCAUGUAGAAGGCACGAGCUGAU”, in that order: 17 nM and 28.5 nM.
For “GGCCGGAAUGUAGGAUAUGGAUAUUUAAAUAUACCAGAAGGACAUGAGGAUCACCCAUGUAUAAUAAUUAACAAACUUAGAUCC”, in that order: 32.7 nM and 121 nM.
For the sequence “CCGAUAAUGUAGGAUAUCGUAUCGGAAACGAUACGAGAAGGACAAACAUGAGGAUCACCCAUGUUCCUUAACGG”, the “apparent Kd” value under setting [3] is 15.5 nM and the “apparent Kd” value under setting [4] came out at 16.5 nM.
In the case of “UACGGGAGUGGAGGAUAUGCGUAGUACGCUAGAGCAGAAGGCCACAUGAGGAUCACCCAUGUGUCGUCGAAUGCGAUACGCUGG”, the “apparent Kd” value came to 17.6 nM under setting [3] and 77.3 nM under setting [4].
Turning to “AAUUAUUUACAGAAGGAGUAAGAUUAUGUAUUACUAGGAUAUGUUCACAUGAGGAUCACCCAUGUCAUUGUAGGUUUUUUAUGU”, the “apparent Kd” value worked out at 12 nM under setting [3] and 9.95 nM under setting [4].
